V-ATPase pHluor = regulators of yeast V-ATPase proton pumping, primary screen, pHLuorin cytosolic pH fluorescence; S. cerevisiae; response, % at 10 µM; 0.37% of 350,000 active; in the data active means response mostly above about 7.3%, no sharp cut-off; inactive means mostly below about 5.4%; further: actives read high
Hep lipid drop = inhibitors of hepatocyte lipid droplet formation, primary screen, imaging, high-throughput imaging, BODIPY stain | AML12 mouse hepatocytes, oleate lipid droplets | AID 1656, 2009 | inhibition, % at 6.5 µM | 0.4% of 240,000 active;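 active means lipid droplet intensity inhibited by at least 50%, with more than 500 cells counted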
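Assay system: AML12 mouse liver cells | Compound: 6.5 µM single-point dosing | Schedule: Overnight exposure | Technique: Fluorescence imaging, 20x objective, two fields per well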
MPTP inh = mitochondrial permeability transition pore inhibitors, primary screen, biochemical, isolated mouse mitochondria, absorbance | inhibition, % at 10 µM | 1.4% of 360,000 active | Ca2+ swelling absorbance, 30 min | AID 602449, 2012;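 active means inhibition of 50% or more, scaled per plate between neutral and stimulator controls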
ADAM10 inh = human ADAM10 inhibitors, primary screen, biochemical, QFRET, HTS. Disintegrin and metalloproteinase domain-containing protein 10 (Homo sapiens), O14672. recombinant ADAM10, EDANS/DABCYL FRET peptide cleavage, 3 h. inhibition, % at 7 µM. 0.62% of 370,000 active;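 active means inhibition above a per-campaign cutoff equal to the mean of compounds falling between control-based bounds plus 3 SD, cut at about 20% in these data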
Target sequence (O14672 214-748 limits assumed): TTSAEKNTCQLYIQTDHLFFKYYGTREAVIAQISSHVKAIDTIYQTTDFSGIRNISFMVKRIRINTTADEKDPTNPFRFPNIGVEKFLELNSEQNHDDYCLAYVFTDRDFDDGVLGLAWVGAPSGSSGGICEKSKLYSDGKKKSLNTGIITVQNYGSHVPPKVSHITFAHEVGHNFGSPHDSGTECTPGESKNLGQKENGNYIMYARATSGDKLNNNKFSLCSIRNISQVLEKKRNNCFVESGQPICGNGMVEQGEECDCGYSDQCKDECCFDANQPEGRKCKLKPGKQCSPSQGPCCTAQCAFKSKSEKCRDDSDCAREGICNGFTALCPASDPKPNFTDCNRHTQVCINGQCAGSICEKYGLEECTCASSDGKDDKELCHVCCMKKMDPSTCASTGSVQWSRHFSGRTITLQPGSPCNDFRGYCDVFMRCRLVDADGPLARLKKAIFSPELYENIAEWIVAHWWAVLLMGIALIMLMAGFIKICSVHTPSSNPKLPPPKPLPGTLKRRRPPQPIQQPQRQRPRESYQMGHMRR
aDG glyco act = activators of alpha-DG glycosylation, primary screen, uHTS, Pro5-aDG cells, AlphaScreen | alpha-DG glycosylation AlphaScreen (IIH6); 0% Pro5, 100% B10-LARGE cell signal | activation, % at 10 µM | 0.22% of 360,000 active;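 active means activation of at least 8% versus controls, or a plate z-score of at least 8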;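 further: Pro5 are CHO cells carrying HIG-tagged alpha-DG that lacks glycosylation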
ADAM17 inh = ADAM17 inhibitors, primary screen, biochemical, QFRET. Disintegrin and metalloproteinase domain-containing protein 17 (Homo sapiens), P78536. recombinant ADAM17, EDANS/DABCYL FRET peptide cleavage. inhibition, % at 6.95 µM. 0.83% of 370,000 active;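 active means inhibition above the mean of compounds lying between control limits plus 3 SD, set per campaign, cut at about 8.5% in these data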
ADAM10 confirm = human ADAM10 inhibitors, confirmation, biochemical, QFRET, triplicate; shares compounds with ADAM10 inh; ADAM10 QFRET peptide cleavage, EDANS fluorescence; inhibition, % at 6.95 µM; 1% of 2,100 active; AID 743208, 2013;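 active means inhibition above about 20% chosen separately for each screening run, limit read from the data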
ADAM17 counter = ADAM17 inhibitors, counter-screen for ADAM10 exosite inhibitor project, biochemical, QFRET, high throughput. shares compounds with ADAM10 inh. ADAM17 QFRET peptide cleavage, EDANS fluorescence. inhibition, % at 6.95 µM. 0.5% of 2,100 active;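 active means mean triplicate inhibition above the solvent-only control wells' mean plus 3 SD, cut at about 12% in these data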
A number is an active result. Only some compounds are listed: those with a hit (about 3.1% of all), similar ones and a draw of the others.

For CC(Oc1ccc(Cl)cc1Cl)c1nc(-c2ccc(NC(=O)c3ccncc3)cc2)no1 (stereo unspecified) the results were V-ATPase pHluor inactive, Hep lipid drop inactive, MPTP inh inactive, ADAM10 inh inactive, aDG glyco act inactive and ADAM17 inh inactive.
`Cn1cccc1Cc1nnc(SCC(=O)Nc2ccccc2)n1-c1ccc(F)cc1` gave V-ATPase pHluor inactive, Hep lipid drop inactive, MPTP inh inactive, ADAM10 inh 79, aDG glyco act inactive, ADAM17 inh inactive, ADAM10 confirm inactive and ADAM17 counter inactive.
Screening CN(C)c1ccc(NC(=O)Nc2ccc3snnc3c2)cc1 returned V-ATPase pHluor inactive, MPTP inh inactive, ADAM10 inh inactive, aDG glyco act inactive and ADAM17 inh inactive.
For CCC1Sc2ccc(S(=O)(=O)CCC(=O)Nc3c(Cl)cc(OC)cc3OC)cc2NC1=O (stereo unspecified) the results were V-ATPase pHluor inactive, Hep lipid drop inactive, MPTP inh inactive, ADAM10 inh 20, aDG glyco act inactive, ADAM17 inh inactive, ADAM10 confirm inactive and ADAM17 counter inactive.
CCc1nc2c(c(=O)[nH]1)C1(CCCC1)Cc1ccccc1-2 was read as V-ATPase pHluor inactive, MPTP inh inactive, ADAM10 inh inactive, aDG glyco act inactive and ADAM17 inh inactive.
Screening CN1C2=N[C@@H](c3ccc4c(c3)OCO4)CC(=O)N2/C(=C\c2ccccc2)[C@H]1c1ccccc1 returned ADAM10 inh inactive and ADAM17 inh inactive.
O=C(CSc1nc(=O)n(CCCN2CCOCC2)c2c1CCC2)Nc1ccccc1F was read as V-ATPase pHluor inactive, MPTP inh inactive, ADAM10 inh 80, aDG glyco act inactive, ADAM17 inh inactive, ADAM10 confirm inactive and ADAM17 counter inactive.
Screening COc1ccccc1C(=O)NCCC(=O)Nc1ccc(S(=O)(=O)N2CC(C)CC(C)C2)cc1 (stereo unspecified) returned V-ATPase pHluor inactive, MPTP inh inactive, ADAM10 inh 29, aDG glyco act inactive, ADAM17 inh 9.6, ADAM10 confirm inactive and ADAM17 counter inactive.
For Cc1ccccc1CC(=O)N1CCC(n2nnc3ncccc32)CC1 the results were ADAM10 inh inactive and ADAM17 inh inactive.
For O=C(CSC(=S)N1CCCC1)c1cc(Br)cc(Br)c1O the results were Hep lipid drop inactive, ADAM10 inh inactive and ADAM17 inh inactive.
`CCc1ccc([C@H]2[C@@H]3C(=O)C[C@@H]4C(=O)N(Cc5ccccc5)C(=O)[C@@H]4[C@@H]3CN2S(=O)(=O)c2ccc(C)cc2)cc1` gave MPTP inh inactive, ADAM10 inh 23, aDG glyco act inactive, ADAM17 inh inactive, ADAM10 confirm inactive and ADAM17 counter inactive.
C[C@@H]1CN([C@@H](C)CO)C(=O)c2cccc(NC(=O)Nc3cccc4ccccc34)c2O[C@H]1CN(C)S(=O)(=O)c1ccc(Cl)cc1 was read as ADAM10 inh inactive and ADAM17 inh inactive.
`COCCN=c1scc(-c2ccc3c(c2)NC(=O)CO3)n1/N=C(\C)c1ccc(O)cc1` gave V-ATPase pHluor inactive, Hep lipid drop inactive, MPTP inh inactive, ADAM10 inh inactive, aDG glyco act inactive and ADAM17 inh inactive.
For Cc1ccc(CNC(=O)c2cccc3c2C(=O)c2ccc(N4CCCCC4)cc2S3(=O)=O)cc1 the results were V-ATPase pHluor inactive, MPTP inh inactive, ADAM10 inh 21, aDG glyco act inactive, ADAM17 inh inactive, ADAM10 confirm inactive and ADAM17 counter inactive.
`COc1ccc(C2(c3ccc(OC)cc3)NC(=O)N(CC(=O)Nc3ccc(OC(F)F)cc3)C2=O)cc1` gave V-ATPase pHluor inactive, Hep lipid drop inactive, MPTP inh inactive, ADAM10 inh 31, aDG glyco act inactive, ADAM17 inh inactive, ADAM10 confirm inactive and ADAM17 counter inactive.
`CCOc1ccc(-c2[nH]ncc2Oc2ccccc2OCC)c(O)c1` gave V-ATPase pHluor inactive, MPTP inh inactive, ADAM10 inh 26, aDG glyco act inactive, ADAM17 inh inactive, ADAM10 confirm inactive and ADAM17 counter inactive.
For CSc1nc(O)c(C(c2cccc([N+](=O)[O-])c2)c2c(O)nc(SC)[nH]c2=O)c(=O)[nH]1 the results were V-ATPase pHluor inactive, Hep lipid drop inactive, MPTP inh inactive, ADAM10 inh 81, aDG glyco act inactive, ADAM17 inh inactive, ADAM10 confirm inactive and ADAM17 counter inactive.
O=C(C1CCCN1S(=O)(=O)c1ccc([N+](=O)[O-])cc1)N1CCc2ccccc2C1 (stereo unspecified) was read as ADAM10 inh inactive and ADAM17 inh inactive.
For C=C[C@@H]1c2ccccc2N(S(=O)(=O)c2ccc(C)cc2)[C@H](c2ccc(OC(C)=O)cc2)C1(C#N)C#N the results were V-ATPase pHluor inactive, MPTP inh inactive, ADAM10 inh 23, aDG glyco act inactive, ADAM17 inh inactive, ADAM10 confirm inactive and ADAM17 counter inactive.
For CC(C)C(=O)N(c1ccc2oc(=O)sc2c1)S(=O)(=O)c1cccs1 the results were V-ATPase pHluor inactive, MPTP inh inactive, ADAM10 inh 22, aDG glyco act inactive, ADAM17 inh inactive, ADAM10 confirm inactive and ADAM17 counter inactive.
Screening Fc1ccc(CNCc2ccco2)cc1 returned V-ATPase pHluor inactive, Hep lipid drop inactive, MPTP inh inactive, ADAM10 inh 20, aDG glyco act inactive, ADAM17 inh inactive, ADAM10 confirm inactive and ADAM17 counter inactive.
Screening C=CCN(C)CC#Cc1ccc(F)cc1 returned ADAM10 inh inactive and ADAM17 inh inactive.
For CCOC(=O)[C@]12CCCC=C1N(Cc1ccc(Cl)cc1Cl)C(=O)[C@H](CC(=O)NCCc1ccccc1OC)C2 the results were MPTP inh inactive, ADAM10 inh 23, aDG glyco act inactive, ADAM17 inh inactive, ADAM10 confirm inactive and ADAM17 counter inactive.
For CCCN(CCC)CCNC(=O)c1cc2c(-c3ccc(Cl)cc3)nn(C)c2s1 the results were V-ATPase pHluor inactive, Hep lipid drop inactive, MPTP inh inactive, ADAM10 inh inactive, aDG glyco act inactive and ADAM17 inh inactive.

Bioassay records (PubChem BioAssay)
